Experimental data: ChEMBL document CHEMBL4513216, “Probing the Open Global Health Chemical Diversity Library for Multistage-Active Starting Points for Next-Generation Antimalarials” (ACS Infect Dis, 2020)

Assay: Toxicity liver stage against HepG2, at 10uM
Assay type: cell-based
Parameters: test concentration 10 uM, cell line HepG2-A16-CD81EGFP
Settings: human, HepG2-A16-CD81EGFP cells; read-out: INHIBITION
Procedure, shortened: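 Uninfected HepG2-A16-CD81EGFP cells, 3 × 10^3 per well, 1536-well, plated on prespotted compound at 10 μM final, parasite-free screening media added to match infected plates; puromycin 10 μM positive, DMSO 0.5% negative; run in parallel with 48 h PbLuc assay at 37 °C, 5% CO2; viability by CellTiter-Glo luminescence, normalized to controls.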

SMILES | cytotoxicity at 10 µM [%]
O=C(c1cccnc1)N1CCN2C(=O)N(Cc3ccc(F)cc3)C[C@H]2C1 | -0.756
O=C1CCNc2ccccc2CN1Cc1ccco1 | 1.22
COC(=O)COn1c(SC)nc2ccccc2c1=O | -6.53
CC(C)(C)C1SCC(=O)Nc2c1c(O)nn2C1CCCC1 (stereo not drawn) | 3.36
CCNC(=O)NCc1nn(CCN2CCCC2)c(=O)c2ccccc12 | -3.85
O=C(NC1CCCC1)C1CCN(c2cc(-n3ccnc3)ncn2)CC1 | -9.19
CNC(=O)CS(=O)(=O)C1CCN(S(=O)(=O)c2cccnc2)CC1 | -1.68
CC1N(CC2CC2)C(=O)COC12CCN(C(=O)c1ccncc1)CC2 (stereo not drawn) | -13.7
COc1cccc(CNC(=O)c2nc3c(o2)CN(C(=O)N(C)C)C3)c1 | -1.68
Cn1cnc2c1C(COCC1CC1)CN(C(=O)c1ccsc1)C2 (stereo not drawn) | 4.73
COc1ccccc1CCNC(=O)CC1(Cn2cnnn2)CCCCC1 | 11.3
Cc1ccc(Sc2ccc(N3CCC(C(=O)O)CC3)nn2)cc1 | -0.0154
O=C(Nc1ccccc1)C1=CC2(CCNCC2)c2ccccc21 | 1.54
CC(C)C[C@H](N)COc1cccc(F)c1Oc1ccccc1 | -5.08
CN(C)c1cccc(C2CCN(c3ncccn3)CC2)n1 | -8.41
Cc1nn(C)cc1CN(Cc1ccccn1)Cc1ccccc1Cl | 1.2
CCC1CCCCN1C(=O)Cn1cnc(C#N)n1 (stereo not drawn) | -22.1
Fc1cc(CCNc2ccc3nccn3n2)c2c(c1)COCO2 | 17.2
O=C1CC(C(=O)Nc2nnc(-c3cccs3)[nH]2)c2ccccc2N1 (stereo not drawn) | -0.921
Fc1ccc2c(c1)CCC2NCc1ccc(N2CCOCC2)cc1 (stereo not drawn) | -1.54
O=C(Nc1ccc2c(c1)C(=O)NC2=O)c1cccs1 | -4.08
COCCn1nc(C(=O)N2CCOCC2C)ccc1=O (stereo not drawn) | -8.97
COC(=O)N1CCCC(C(=O)NCCc2c[nH]c3cc(C)ccc23)C1 (stereo not drawn) | -5.95

SMILES | cytotoxicity at 10 µM [%]
CCc1ccsc1C(=O)NC(C#N)CC(C)C (stereo not drawn) | -15
N#Cc1ccc(Cl)cc1NCC1CC1 | -3.7
CCC(c1ccc(F)cc1F)N1CCN(CCO)CC1 (stereo not drawn) | -4.34
O=C(NCc1ccc(-n2cncn2)nc1)c1cnccn1 | -5.18
O=C(Nc1ccc(F)cc1F)NC1(CO)CCOCC1 | -40.4
COc1ccc(S(=O)(=O)C(F)(F)F)cc1NC(=O)CSCC#N | -2.72
Cn1cc(NC(=O)N2CCN(Cc3cscn3)CC2)ccc1=O | 3.67
CCN(CC1CN(Cc2cccnc2)CCO1)c1cccnn1 (stereo not drawn) | -14
CN(Cc1ccc(F)cc1)C(=O)CN1CCCCC1Cn1cncn1 (stereo not drawn) | 0.108
O=C(C1CCCC1)N1CCC2(CC1)OCCO2 | 2.53
CC(=O)N(C)CC(=O)NCC1(c2cccc(C)c2)CCCC1 | -2.37
COCCS(=O)(=O)NC(C)c1cccc(C)c1C (stereo not drawn) | 6.13
COCCCn1ccc(NC(=O)NCCn2ccnc2)n1 | -2.14
CCC(NCc1nccn1C)c1nc(C(F)(F)F)cs1 (stereo not drawn) | 0.245
CCN(CC1CCCO1)S(=O)(=O)c1cc(NC(C)=O)ccc1C (stereo not drawn) | 1.82
CC(NC(=O)N1CCNC(=O)CC1)c1ccc(C(F)(F)F)cc1 (stereo not drawn) | 13.7
O=C(CN1CCC2(CCCCC2)C1)NCC(F)(F)F | -10.5
Cc1ccc(OCCN(C)Cc2ccc(S(=O)(=O)N(C)C)o2)cc1 | -14.8
COc1cccc(C(O)C(=O)N(C)CCc2ccccn2)c1 (stereo not drawn) | 0.413
CCNC(c1ccc(F)cc1)c1cccnc1 (stereo not drawn) | 2.73
O=C(NCCCc1nc(=O)[nH][nH]1)Nc1cccc(F)c1 | -51.1
COCCC(C)NC(=O)N1CCSC(C)(C)C1 (stereo not drawn) | -3.94
CC(C)OCCCNC(=O)NCc1cccc(-n2ccnc2)c1 | 18.5

SMILES | cytotoxicity at 10 µM [%]
NC(=O)C1CCCN1Cc1ccccc1NC(=O)CC(F)(F)F (stereo not drawn) | 13.1
COCC(C)NC(=O)CCCn1cnc2ccccc2c1=O (stereo not drawn) | 8.43
CCc1cnc(CCNS(C)(=O)=O)s1 | 2.17
Cc1ccccc1CN(C)C(=O)c1ccoc1 | 2.2
O=C(NCc1nnc2n1CCCCC2)N1CCC2(CCCCC2)C1 | -13.4
Cc1n[nH]c(C)c1C1CCCN1C(=O)CNC(=O)C(C)(C)C (stereo not drawn) | -29
COCC1CC2(CCN(Cc3ccoc3)CC2)CN1Cc1ccccn1 (stereo not drawn) | -98.8
O=C(c1cccnc1)N1CCO[C@@H]2CNC[C@@H]21 | -103
Cc1ccc(CN2CCCC3(CCN(S(=O)(=O)N(C)C)C3)C2)o1 (stereo not drawn) | 7.49
O=C(c1ccc2c(c1)OCO2)N1CCC[C@]2(C[C@H](OCC3CC3)CO2)C1 | 2.34
Cn1c(C(N)=O)cc2c1CN(C(=O)C1CC(=O)N(C(C)(C)C)C1)CC2 (stereo not drawn) | -49.6
COc1ccccc1OCCn1c(C)c(C)oc1=O | -3.05
Cn1nc(CN2CCCN(C3CCCC3)CC2)c2c(Cl)cccc21 | 11
CC1(C)CN(C(=O)c2cnc(CN3CCCC3)s2)CC[C@]1(C)O | -15.1
Cc1cc(N2CCCN(Cc3ccc(C)o3)CC2)ccn1 | -5.51
COc1ncc(C(=O)N2CCCC3(C=Cc4ccccc4O3)CC2)cn1 (stereo not drawn) | 7.61
COC(=O)c1ccc(N2CCN(C(=O)CCCc3cn[nH]c3)CC2)cc1 | -4.32
Cc1cc(C(F)(F)F)nc(CNC(=O)CCCN2CCCCC2)n1 | -53.1
Cc1cccc(CN2CCCC(O)(CNCCc3c[nH]cn3)C2=O)c1 (stereo not drawn) | 1.31
C[C@@H]1CN(C2CCN(c3ccccc3F)CC2)C[C@]1(C)O | -2.19
CCNc1ncc(C(=O)NC(CC)c2ccnn2C)cn1 (stereo not drawn) | -2.4
O=C(CC1COCCN1)NCCc1nc(-c2ccccn2)no1 (stereo not drawn) | -0.849
CCOCC(=O)N1CCC(Cc2nnc(SC)n2C)CC1 | -53

SMILES | cytotoxicity at 10 µM [%]
CC(C)CN1CCCC1c1ccc(C(=O)Nc2cn(C)nn2)s1 (stereo not drawn) | -4.69
Cn1ccc(C(=O)N2CCC3(CCC(=O)N(C4CCCC4)C3)CC2)n1 | -6.19
Cn1c(N2CCOCC2)nc2cc(C(=O)NCc3cccnc3)ccc21 | 0.678
COc1cc(C)cc(-c2nc3c([nH]2)CCNC3)c1OC | 4.46
COc1cc(C2CC(=O)Nc3c2nc2n3CCCC2)ccc1O (stereo not drawn) | -4.27
O=c1cc(-c2cccnc2)nc(-c2ccc(CN3CC[C@@H](O)C3)cc2)[nH]1 | 2.89
CCc1cc(NCCCC2CCOC2)n2nccc2n1 (stereo not drawn) | 5.04
Cn1nc(C2CCCN(C(=O)Cc3ccsc3)C2)c2nccnc21 (stereo not drawn) | 4.68
Cc1cccc2cc(CNCCCN3CCOCC3)c(=O)[nH]c12 | 0.127
Cc1nc(CN2CCCC(NCc3sccc3C)C2)no1 (stereo not drawn) | -2.85
CC(=O)N1CCC(NC(=O)N2CCN(c3cnccn3)CC2)CC1 | 6.47
CCOc1ccc(CN2CCN(C(=O)c3cc(C4CC4)[nH]n3)CC2)cc1 | 36.1
CN1CCOC(CN(C(=O)CN2CCCC2=O)c2nccs2)C1 (stereo not drawn) | -7.06
Cc1nn(C)c(Cl)c1C1CCCN1C(=O)c1ccc(O)nc1 (stereo not drawn) | -11.2
CCOc1ccc2c(c1)CN(Cc1nc3c(cnn3C)c(=O)[nH]1)CC2 | -0.373
Cc1ccc(-c2noc(CN3CCCC(Cn4cncn4)C3)n2)cc1 (stereo not drawn) | -7.12
CN(CC(=O)N1CCCC1Cn1cccn1)Cc1ccccc1 (stereo not drawn) | -2.12
COc1cc(C)sc1C(=O)N1CCCC(n2nc(C)nc2C)C1 (stereo not drawn) | -13.6
O=C(c1cc2ccccc2[nH]1)N1CCCCC1Cn1cccn1 (stereo not drawn) | 1.27
CC(NCc1ccccc1Cl)c1ccc(OCC(=O)NC2CC2)cc1 (stereo not drawn) | -12.7
O=C(O)c1cc(S(=O)(=O)Nc2ccc(F)c(Cl)c2)cc2c1OCCO2 | -2.33
CCc1noc(CN2CCN(CC(O)c3ccccc3)CC2)n1 (stereo not drawn) | 1.19
O=c1[nH]c(CN2CCOC(Cn3cccn3)C2)nc2ccccc12 (stereo not drawn) | -2.32

SMILES | cytotoxicity at 10 µM [%]
Cc1cc(C2CCCN2CCC(=O)N2CCc3sccc3C2)no1 (stereo not drawn) | -16.1
O=C(Cc1noc2ccccc12)N1CCCC1c1noc(C2CC2)n1 (stereo not drawn) | 61.5
Cc1ccoc1C(=O)NCC(Cc1ccc(F)cc1)C(N)=O (stereo not drawn) | -0.77
CC(C)c1nc(CN2CCCCC2)cs1 | 20.2
Cn1cc(CN2Cc3c(cnn3C)C(COCC3CC3)C2)cn1 (stereo not drawn) | -2.8
Cc1cccc(CN2Cc3[nH]nc(COCC4CC4)c3C2)n1 | 3.79
CCOCC1CN(c2ccc(C)nn2)Cc2cnn(CC)c21 (stereo not drawn) | 9.41
COc1ccc(CNC(C)c2ccccc2Cl)c(OC)c1OC (stereo not drawn) | 8.01
O=C(c1ccccc1)N1CCO[C@@H]2CN(c3ncccn3)C[C@@H]2C1 | -6.63
c1cc(-c2ccc3nc(C4CCN(CC5CC5)CC4)nn3c2)ccn1 | -0.966
CN(Cc1cccnc1)C1CC2(CCN(c3ccccn3)CC2)C1 | 2.86
CCc1cccc2c(CC(=O)N(C)CCN(C)C)c(C)[nH]c12 | 1.26
c1cnc(NCc2cncc3c2CCN(CC2CC2)C3)nc1 | -101
Cn1cnc2c(-c3cccnc3)nc(C3CCNCC3)cc21 | -99.9
CC(C)CN1CC[C@H]2OCC[C@@H](C(=O)N3CCCO3)[C@@H]2C1 | 3.45
Cc1noc([C@]23COC[C@H]2CN(Cc2cc(C)on2)C3)n1 | 0.841
O=C(N[C@H]1CN(Cc2ccsc2)[C@@H]2CCCO[C@H]12)C1CC1 | 4.62
Cc1ccc(N2CCN(C)c3ncccc3C2)nn1 | -3.77
c1ccc(NC[C@@H]2CCC[C@@H]3CN(c4ncccn4)C[C@@H]32)nc1 | -106
O=c1[nH]c2cn(-c3cccc(F)c3)c(=O)n2[nH]1 | -0.687
CCCN1C[C@@H]2CC[C@H]1CN(Cc1cccc(-n3cccn3)c1)C2 | -1.69
